Test results reported in PubChem BioAssay AID588830 (Broad Institute, 2011).
Activity calls are given as the source filed them.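 How the source made its calls: active means fitted IC50 for falling signal at or below ten times the top tested dose; inconclusive means flat fit with 30 to 70% signal loss, or poor fit; inactive means the rest.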

Tested on: ldlA[mSR-BI] CHO cells viability, CellTiter-Glo ATP, 3 h
Assay: ATP-based viability of SR-BI CHO cells – cell-based, CellTiter-Glo luminescence, 3 h, dry powder, cytotoxicity control for SR-BI HDL uptake inhibitor project, dose response (AID 588830)
Conditions: not given
Method in brief: (§1)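 Material: ldlA[mSR-BI] cells, scavenger receptor B1-expressing line; Buffer or medium: PSG and 10% FCS in Ham's F12; Doses: 8-concentration series per compound, added by pin transfer; Timing: 3 h at 37 °C, then 10 min with reagent; Signal: luminescence of cellular ATP via Cell Titer Glo reagent.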

Structure (SMILES) | IC50
Cc1ccc2oc(-c3cccc(NC(=O)c4cc(-n5cnnc5)ccc4Cl)c3)nc2c1 | 12.8 µM
CCOc1ccccc1/C=C/c1onc(C)c1S(=O)(=O)N1CCC(C(=O)NC(C)(C)C)CC1 | > 70 µM (inactive)
O=C(Nc1cc(Cl)ccc1Cl)c1cc(Cl)ccc1NS(=O)(=O)c1ccc(Cl)c([N+](=O)[O-])c1 | > 70 µM (inactive)
Cc1ccc(-c2nnc(N3CCC(C)CC3)c3ccccc23)cc1C | 68.5 µM
O=C(Nc1ccc(-c2nc3ccc(NC(=O)c4ccccc4)cc3[nH]2)cc1)c1ccccc1 | > 70 µM (inactive)
C[C@H]1CN([C@@H](C)CO)C(=O)c2cccc(NC(=O)Nc3ccccc3)c2O[C@@H]1CN(C)Cc1ccc(C(F)(F)F)cc1 | 66.6 µM

Tested on: not listed separately
Assay: as above
Conditions: ldlA[mSR-BI] CHO cells viability, CellTiter-Glo ATP, 3 h; at 30 µM (top of the series)
Method in brief: as §1

Structure (SMILES) | activity change, negative = cytotoxicity
C[C@H]1CN([C@@H](C)CO)C(=O)c2cc(NC(=O)Cc3cn(C)c4ccccc34)ccc2O[C@H]1CN(C)S(=O)(=O)c1ccc(F)cc1 | -1.92% (inactive)

Same assay, conditions: ldlA[mSR-BI] CHO cells viability, CellTiter-Glo ATP, 3 h; at 35 µM (top of the series)

Structure (SMILES) | activity change, negative = cytotoxicity
C[C@H]1CN([C@@H](C)CO)C(=O)c2cc(NC(=O)Cc3cn(C)c4ccccc34)ccc2O[C@@H]1CN(C)S(=O)(=O)c1ccc(F)cc1 | 1.18% (inactive)
O=C(Nc1ccccc1Cl)c1ccccc1NS(=O)(=O)c1ccccc1 | -1.11% (inactive)
CCOC(=O)Nc1cccc(NC(=O)c2cc(OC)cc(OC)c2)c1 | -7.68% (inactive)
CC(C)(C)NC(=O)N1CCN(c2ncccc2C(F)(F)F)CC1 | -3.5% (inactive)
CNC[C@@H]1Oc2ccc(NC(=O)Cc3cn(C)c4ccccc34)cc2C(=O)N([C@H](C)CO)C[C@H]1C | -4.04% (inactive)
Cc1cc(SC(C)C(=O)Nc2ncc(Cl)cc2Cl)nc2ccccc12 (centres undefined) | -10.7% (inactive)
C[C@H]1CN([C@@H](C)CO)C(=O)c2cccc(NC(=O)Nc3ccccc3)c2O[C@@H]1CN(C)Cc1ccc(Cl)c(Cl)c1 | -15.5% (inactive)
C[C@H]1CN([C@@H](C)CO)C(=O)c2cccc(NC(=O)Nc3ccccc3)c2O[C@@H]1CN(C)S(C)(=O)=O | -1.01% (inactive)
CC(C)NC(=O)Nc1cccc2c1O[C@H](CN(C)Cc1ccc(Cl)c(Cl)c1)[C@@H](C)CN([C@@H](C)CO)C2=O | 3.31% (inactive)
O=C(Nc1ccc(-c2nc3ccc(NC(=O)c4ccccc4[N+](=O)[O-])cc3[nH]2)cc1)c1ccccc1[N+](=O)[O-] | 6.32% (inactive)
C[C@H]1CN([C@@H](C)CO)C(=O)c2cc(NC(=O)Nc3ccccc3)ccc2O[C@@H]1CN(C)Cc1ccc(Cl)c(Cl)c1 | -3.67% (inactive)
C[C@H](CO)N1C[C@H](C)[C@H](CN(C)S(=O)(=O)c2ccc(F)cc2)Oc2ccc(NS(C)(=O)=O)cc2C1=O | -6.43% (inactive)
COc1ccc(OC)c(CCNC(=O)c2ccc3c(c2)N(Cc2ccc(F)cc2)CCS3)c1 | -5.33% (inactive)
CC(OC(=O)c1cccc(NS(C)(=O)=O)c1)C(=O)Nc1ccc(N2CCOCC2)cc1 (centres undefined) | -7.82% (inactive)
O=C(Nc1ccc(-c2nc3cc(NC(=O)c4ccccc4[N+](=O)[O-])ccc3o2)cc1)c1ccccc1[N+](=O)[O-] | 1.25% (inactive)
C[C@H]1CN([C@@H](C)CO)C(=O)c2cccc(NC(=O)Nc3ccccc3)c2O[C@@H]1CN(C)Cc1ccccc1 | 0.984% (inactive)
O=C(Nc1ccccc1)c1ccccc1NS(=O)(=O)c1ccc(Cl)cc1 | -7.39% (inactive)
COc1ccc(-c2nnn(CC(=O)N(C3CCCCC3)C(C)C(=O)NC3CCCC3)n2)cc1OC (centres undefined) | -4.74% (inactive)
C[C@H](CO)N1C[C@H](C)[C@H](CN(C)S(=O)(=O)c2ccc(F)cc2)Oc2ccc(NC(=O)Cc3ccccc3)cc2C1=O | -1.65% (inactive)

Structure (SMILES) | activity change, negative = cytotoxicity
Cc1cc(C)c2c(c1)NC(c1cc3c(cc1Br)OCO3)C1CC=CC21 (centres undefined) | -9.46% (inactive)
C[C@@H]1CN([C@H](C)CO)C(=O)c2cc(NC(=O)Cc3cn(C)c4ccccc34)ccc2O[C@H]1CN(C)S(=O)(=O)c1ccc(F)cc1 | 1.06% (inactive)
C[C@H](CO)N1C[C@H](C)[C@H](CN(C)S(=O)(=O)c2ccc(F)cc2)Oc2ccc(NC(=O)CCC(F)(F)F)cc2C1=O | -1.99% (inactive)
CCc1cc2cc3c(cc2nc1SCC(=O)OC(C)C)OCO3 | -2% (inactive)
CC(C)OCCCNC(=O)c1ccc(C2SCC(=O)N2Cc2ccco2)cc1 (centres undefined) | -4.74% (inactive)
COC(=O)c1cn(C(=O)c2cccc3ccccc23)c2ccccc12 | -13.3% (inactive)
C[C@@H]1CN([C@@H](C)CO)C(=O)c2cc(NC(=O)Cc3cn(C)c4ccccc34)ccc2O[C@@H]1CN(C)S(=O)(=O)c1ccc(F)cc1 | 2.84% (inactive)
O=C(Nc1ccc(-c2nc3cc(NC(=O)c4ccc(NC(=O)c5cccc6ccccc56)cc4)ccc3[nH]2)cc1)c1ccc(NC(=O)c2cccc3ccccc23)cc1 | 2.1% (inactive)
CCn1c(COc2c(C)cccc2C)nnc1SCC(=O)N1CCN(c2ccccc2)CC1 | -9.72% (inactive)
N#Cc1sc2nc(C3CC3)cc(-c3ccc(Cl)cc3)c2c1N | -7.15% (inactive)
C[C@@H]1CN([C@H](C)CO)C(=O)c2cc(NC(=O)Cc3cn(C)c4ccccc34)ccc2O[C@@H]1CN(C)S(=O)(=O)c1ccc(F)cc1 | 2.73% (inactive)
C[C@H]1CN([C@@H](C)CO)C(=O)c2cccc(NC(=O)Nc3ccccc3)c2O[C@@H]1CN(C)C | -1.76% (inactive)
Cc1cc(C)n(CC(=O)NC2CCCc3c2cnn3-c2ccc(C)c(C)c2)n1 (centres undefined) | -4.16% (inactive)
C[C@@H]1CN([C@H](C)CO)C(=O)c2cc(NC(=O)Cc3cn(C)c4ccccc34)ccc2O[C@H]1CN(C)S(C)(=O)=O | 3.58% (inactive)
C[C@H]1CN([C@@H](C)CO)C(=O)c2cccc(NC(=O)Nc3ccc(F)cc3)c2O[C@@H]1CN(C)Cc1ccc(Cl)c(Cl)c1 | -26.7% (inactive)
C[C@@H]1CN([C@H](C)CO)C(=O)c2cc(NC(=O)Cc3cn(C)c4ccccc34)ccc2O[C@H]1CN(C)C(=O)Nc1ccc(F)cc1 | 4.57% (inactive)
C[C@H](CO)N1C[C@H](C)[C@@H](CN(C)S(=O)(=O)c2ccc(F)cc2)Oc2ccc(NC(=O)Cc3cn(C)c4ccccc34)cc2C1=O | -0.528% (inactive)
Nc1ccc(C(=O)Nc2ccc(-c3nc4ccc(NC(=O)c5ccc(N)cc5)cc4[nH]3)cc2)cc1 | 7.17% (inactive)
C[C@@H]1CN([C@H](C)CO)C(=O)c2cc(NC(=O)Cc3cn(C)c4ccccc34)ccc2O[C@H]1CN(C)S(=O)(=O)c1ccc(Cl)cc1 | -0.219% (inactive)

Structure (SMILES) | activity change, negative = cytotoxicity
COc1ccc([C@H]2CC(=O)C=C(c3cccc4c3sc3ccccc34)C2)cc1OC | -5.27% (inactive)
O=C(Nc1cccc(NC(=O)c2cc([N+](=O)[O-])ccc2Cl)n1)c1cc([N+](=O)[O-])ccc1Cl | -7.2% (inactive)
C[C@@H]1CN([C@H](C)CO)C(=O)Cc2cc(NC(=O)Cc3cn(C)c4ccccc34)ccc2O[C@H]1CN(C)S(=O)(=O)c1ccc(F)cc1 | 1.4% (inactive)
C[C@@H]1CN([C@@H](C)CO)C(=O)c2cc(NC(=O)Cc3cn(C)c4ccccc34)ccc2O[C@H]1CN(C)S(=O)(=O)c1ccc(F)cc1 | -8.52% (inactive)
O=C(Nc1cc(C(F)(F)F)ccc1Cl)c1ccccc1NS(=O)(=O)c1ccc(Cl)cc1 | -7.07% (inactive)
C[C@@H]1CN([C@H](C)CO)C(=O)c2cc(NC(=O)Cc3cn(C)c4ccccc34)ccc2O[C@H]1CN(C)S(=O)(=O)c1ccccc1 | 1.08% (inactive)
O=C(Nc1ccc(-c2nc3ccc(NC(=O)c4ccc(Cl)cc4)cc3[nH]2)cc1)c1ccc(Cl)cc1 | 3.4% (inactive)
COc1cccc(-c2csc(N3CCN(C(=S)Nc4cccc(Cl)c4)CC3)n2)c1 | -9.99% (inactive)
C[C@H]1CN([C@@H](C)CO)C(=O)c2cccc(NS(C)(=O)=O)c2O[C@@H]1CN(C)Cc1ccc(Cl)c(Cl)c1 | 1.6% (inactive)
O=C(Nc1ccc(-c2nc3cc(NC(=O)c4ccccc4Cl)ccc3o2)cc1)c1ccccc1Cl | 11.9% (inactive)
CCC(=O)N1CCc2cc(-c3csc(NC(=O)c4ccco4)n3)ccc21 | -8.77% (inactive)
O=C(Nc1ccc(Cl)cc1C(=O)c1ccc(Cl)cc1)c1cc(Br)ccc1NS(=O)(=O)c1ccc(Cl)cc1 | -10% (inactive)
CCc1sc(N2C(=O)C3C4CCC(C4=C(C)C)C3C2=O)nc1-c1ccccc1 (centres undefined) | -2.48% (inactive)
CCOC(=O)N1CCC(NC(=O)c2ccc3c(c2)N(Cc2ccc(F)cc2)CCS3)CC1 | -4.76% (inactive)
C[C@H]1CN([C@@H](C)CO)C(=O)c2cccc(N(C)C)c2O[C@@H]1CN(C)Cc1ccc(Cl)c(Cl)c1 | -3.41% (inactive)
Cc1ccccc1NC(=O)NCC1CCN(c2ccc(S(=O)(=O)N3CCOCC3)cc2)CC1 | -8.7% (inactive)
C[C@H](CO)N1C[C@H](C)[C@H](CN(C)S(=O)(=O)c2ccc(F)cc2)Oc2ccc(NC(=O)Cc3cn(C)c4ccccc34)cc2C1=O | -10% (inactive)
O=C(Nc1cc(Cl)ccc1Cl)c1cc(Br)ccc1NS(=O)(=O)c1ccc(Cl)c([N+](=O)[O-])c1 | -11.2% (inactive)

Same assay, conditions: ldlA[mSR-BI] CHO cells viability, CellTiter-Glo ATP, 3 h; at 68 µM (top of the series)

Structure (SMILES) | activity change, negative = cytotoxicity
CCOc1ccc(NC(=O)CN2CCN(CC(=O)Nc3cc(OC)cc(OC)c3)CC2)cc1 | -11.7% (inactive)
